Active and inactive are the calls of the source.
Assays:
Type in all cases: functional, organism-based
Bacillus subtilis = experiment: Antibacterial activity against Bacillus subtilis at 1 mM by almar blue dye reduction assay
In short: (§1)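 Single-point primary screen at 1 mM using Alamar Blue dye reduction as the growth read-out.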

Bacillus anthracis = experiment: Antibacterial activity against Bacillus anthracis at 1mM by almar blue dye reduction assay
Bacillus cereus = experiment: Antibacterial activity against Bacillus cereus at 1 mM by almar blue dye reduction assay; in short: as §1
Saccharomyces cerevisiae = experiment: Antifungal activity against Saccharomyces cerevisiae at 1 mM by almar blue dye reduction assay; in short: as §1
Candida albicans = experiment: Antifungal activity against Candida albicans at 1 mM by almar blue dye reduction assay; in short: as §1
Cryptococcus neoformans = experiment: Antifungal activity against Cryptococcus neoformans at 1 mM by almar blue dye reduction assay; in short: as §1
Staphylococcus aureus = experiment: Antibacterial activity against Staphylococcus aureus at 1 mM by almar blue dye reduction assay; in short: as §1
Escherichia coli = experiment: Antibacterial activity against Escherichia coli at 1 mM by almar blue dye reduction assay; in short: as §1
Pseudomonas aeruginosa = experiment: Antibacterial activity against Pseudomonas aeruginosa at 1 mM by almar blue dye reduction assay; in short: as §1

Measured: Activity

Cc1cccc(NC(=O)NCC#Cc2cn([C@H](C)CC3CCC([C@@H](C)C(=O)N(C)Cc4ccccc4)O3)nn2)c1 (single isomer, unassigned)
inactive: all assays above

CC(C)NC(=O)[C@H](C)[C@H]1CC[C@@H](C[C@@H](C)n2cc(C#CCN3CCC(c4ccccc4)CC3)nn2)O1
inactive: all assays above

C[C@H](CC1CCC([C@@H](C)C(=O)N2CCN(CC3CCCO3)CC2)O1)n1cc(C#CCCCC#N)nn1 (single isomer, unassigned)
inactive: all assays above

Cc1cccc(NC(=O)NCC#Cc2cn([C@H](C)CC3CCC([C@@H](C)C(=O)N4CCN(CC5CCCO5)CC4)O3)nn2)c1 (single isomer, unassigned)
inactive: all assays above

COc1ccc(C#Cc2cn([C@H](C)C[C@@H]3CC[C@H]([C@@H](C)C(=O)N4CCN(CC5CCCO5)CC4)O3)nn2)cc1 (some centres not stated)
inactive: all assays above

C[C@H](C[C@@H]1CC[C@H]([C@@H](C)C(=O)N2CCCC2)O1)n1cc(C#CCN2CCN(c3ccccc3)CC2)nn1
inactive: all assays above

CCCNC(=O)NCC#Cc1cn([C@H](C)CC2CCC([C@@H](C)C(=O)N3CCCC3)O2)nn1 (single isomer, unassigned)
inactive: all assays above

C[C@H](C[C@@H]1CC[C@H]([C@@H](C)C(=O)N(C)Cc2ccccc2)O1)n1cc(C#CC2=CCCCC2)nn1
inactive: all assays above

CCCNC(=O)NCC#Cc1cn([C@H](C)CC2CCC([C@@H](C)C(=O)NC(C)C)O2)nn1 (single isomer, unassigned)
inactive: all assays above

C[C@H](CC1CCC([C@@H](C)C(=O)N2CCCC2)O1)n1cc(C#CCOC(=O)OCc2ccccc2)nn1 (single isomer, unassigned)
inactive: all assays above

CCOC(=O)C#Cc1cn([C@H](C)CC2CCC([C@@H](C)C(=O)NC(C)C)O2)nn1 (single isomer, unassigned)
inactive: all assays above

CCN(CC)C(=O)[C@H](C)[C@H]1CC[C@@H](C[C@@H](C)n2cc(C#Cc3ccc(Oc4ccccc4)cc3)nn2)O1
inactive: all assays above

CCN(CC)C(=O)[C@H](C)C1CCC(C[C@@H](C)n2cc(C#CCOC(=O)OCc3ccccc3)nn2)O1 (single isomer, unassigned)
inactive: all assays above

CCN(CC)C(=O)[C@H](C)[C@H]1CC[C@@H](C[C@@H](C)n2cc(C#CCOc3ccc(OC)cc3)nn2)O1
inactive: all assays above

CCCCN(CC#Cc1cn([C@H](C)C[C@@H]2CC[C@H]([C@@H](C)C(=O)N3CCCC3)O2)nn1)CCCC
inactive: all assays above

CC(C)NC(=O)[C@H](C)[C@H]1CC[C@@H](C[C@@H](C)n2cc(C#CCc3ccccc3)nn2)O1
inactive: all assays above

CC(C)NC(=O)[C@H](C)[C@H]1CC[C@@H](C[C@@H](C)n2cc(C#CCN3CCN(c4ccccc4)CC3)nn2)O1
inactive: all assays above

C[C@H](C[C@H]1CC[C@H]([C@@H](C)C(=O)N2CCCC2)O1)n1cc(C#CCN(C)C)nn1
inactive: all assays above

CCN(CC)C(=O)[C@H](C)[C@H]1CC[C@@H](C[C@@H](C)n2cc(C#CCCCC#N)nn2)O1
inactive: all assays above

CC(C)NC(=O)[C@H](C)C1CCC(C[C@@H](C)n2cc(C#CCOC(=O)OCc3ccccc3)nn2)O1 (single isomer, unassigned)
inactive: all assays above

CCN(CC)C(=O)[C@H](C)[C@H]1CC[C@@H](C[C@@H](C)n2cc(C#CCOc3ccc(Br)cc3)nn2)O1
inactive: all assays above

COc1cccc(OCC#Cc2cn([C@H](C)C[C@@H]3CC[C@H]([C@@H](C)C(=O)N4CCCC4)O3)nn2)c1OC
inactive: all assays above

C[C@H](C[C@@H]1CC[C@H]([C@@H](C)C(=O)N(C)Cc2ccccc2)O1)n1cc(C#CCN(C)C)nn1
inactive: all assays above
